{"data": "Assay results collected from several papers", "target": "Serine/threonine-protein kinase BRSK1 (BRSK1, Homo sapiens, UniProt Q8TDC3)", "One construct used (Q8TDC3 1-778)": "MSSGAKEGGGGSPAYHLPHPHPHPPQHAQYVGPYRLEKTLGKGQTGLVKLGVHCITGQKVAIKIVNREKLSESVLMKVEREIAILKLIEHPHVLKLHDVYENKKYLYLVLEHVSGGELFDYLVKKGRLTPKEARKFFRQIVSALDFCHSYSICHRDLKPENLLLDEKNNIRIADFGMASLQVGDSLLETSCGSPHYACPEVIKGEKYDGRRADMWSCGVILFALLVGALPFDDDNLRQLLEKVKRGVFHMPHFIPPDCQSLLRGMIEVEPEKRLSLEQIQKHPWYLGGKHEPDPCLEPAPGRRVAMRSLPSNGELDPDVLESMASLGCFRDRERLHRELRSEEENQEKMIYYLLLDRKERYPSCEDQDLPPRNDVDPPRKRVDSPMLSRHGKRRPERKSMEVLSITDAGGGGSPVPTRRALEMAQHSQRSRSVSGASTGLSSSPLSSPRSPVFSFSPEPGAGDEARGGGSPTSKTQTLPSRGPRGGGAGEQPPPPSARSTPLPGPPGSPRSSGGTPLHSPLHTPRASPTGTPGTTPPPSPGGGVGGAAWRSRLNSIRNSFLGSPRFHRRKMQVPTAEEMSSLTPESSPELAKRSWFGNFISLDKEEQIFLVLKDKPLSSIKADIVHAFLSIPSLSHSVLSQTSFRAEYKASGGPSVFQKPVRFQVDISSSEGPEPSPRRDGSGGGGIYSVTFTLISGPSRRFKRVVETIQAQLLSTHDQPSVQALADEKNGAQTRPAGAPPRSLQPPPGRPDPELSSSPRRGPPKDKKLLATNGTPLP", "note": "Lines come from different studies, so protocols differ."}
{"SMILES": "CC1=C(C#N)C(c2ccc3c(c2)c(NC(=O)c2ccccc2C)nn3C)C(C#N)=C(C)N1", "read-out": "cell-free assay", "technique": "competition with immobilised ligand", "tested at": "1 µM", "endpoint": "remaining binding", "result": "100%"}
{"SMILES": "FC(F)c1nc2ccccc2n1-c1nc(N2CCOCC2)nc(N2CCOCC2)n1", "read-out": "enzyme activity", "action": "inhibitor", "tested at": "10 µM", "endpoint": "remaining activity", "result": "161%"}
{"SMILES": "CCCCN(CCCC)C(=O)CN1C[C@@H](c2cc(OC)c3c(c2)OCO3)[C@H](C(=O)O)[C@H]1CC(C)(C)CCC", "read-out": "cell-free assay", "technique": "competition with immobilised ligand", "tested at": "1 µM", "endpoint": "remaining binding", "result": "88.9%"}
{"SMILES": "N#CCCc1ccc2c(c1)-c1[nH]c3ccc([N+](=O)[O-])cc3c1CC(=O)N2", "read-out": "cell-free assay", "tested at": "0.5 µM", "endpoint": "remaining signal", "result": "46.8%"}
{"SMILES": "CC(C)(O)[C@H]1CC[C@H](Nc2ccc3ncc(-c4cccc(C(F)(F)F)c4)n3n2)CC1", "read-out": "enzyme activity", "action": "inhibitor", "tested at": "1 µM", "endpoint": "remaining activity", "result": "98.1%"}
{"SMILES": "CCCS(=O)(=O)Nc1ccc(F)c(C(=O)c2c[nH]c3ncc(-c4ccc(Cl)cc4)cc23)c1F", "read-out": "enzyme activity", "action": "inhibitor", "tested at": "1 µM", "endpoint": "inhibition", "result": "< 10%"}
{"SMILES": "CCc1ccccc1C(=O)Nc1n[nH]c2c(C)c(F)c(C3C(C#N)=C(C)N(C)C(C)=C3C#N)cc12", "read-out": "cell-free assay", "technique": "competition with immobilised ligand", "tested at": "1 µM", "endpoint": "remaining binding", "result": "55%"}
{"SMILES": "CN1CC(Oc2cnc(C#N)cc2-c2ccn3nc(NC(=O)C4CC4)cc3c2)C1", "read-out": "enzyme activity", "action": "inhibitor", "tested at": "1 µM", "endpoint": "inhibition", "result": "6%"}
{"SMILES": "C[C@H](c1ccc(F)cc1)N(Cc1cccc(C(=O)O)c1)C(=O)c1cnc2ccccc2c1", "read-out": "cell-free assay", "technique": "competition with immobilised ligand", "tested at": "1 µM", "endpoint": "remaining binding", "result": "100%"}
{"SMILES": "CC/C(=N\\NC(=O)NCc1cccc(O)c1)c1ccc(O)c(C)c1O", "read-out": "enzyme activity", "action": "inhibitor", "tested at": "0.1 µM", "endpoint": "inhibition", "result": "1.7%"}
{"SMILES": "N[C@@H]1CCN(c2nccc(-c3cnn4ncccc34)n2)C1", "read-out": "binding", "tested at": "1 µM", "endpoint": "remaining binding", "result": "100%"}
{"SMILES": "CCN(CC)CCNC(=O)c1c(C)[nH]c(/C=C2\\C(=O)Nc3ccc(F)cc32)c1C", "read-out": "enzyme activity", "action": "inhibitor", "tested at": "0.3 µM", "endpoint": "inhibition", "result": "27%"}
{"SMILES": "CN(C)C(=O)Cn1cc(-c2nc(C3(c4ccc(-c5cnc(N)nc5)cc4)CC3)no2)cn1", "read-out": "cell-free assay", "technique": "competition with immobilised ligand", "tested at": "1 µM", "endpoint": "remaining binding", "result": "93%"}
{"SMILES": "Nc1ncnc2occ(-c3ccc(NC(=O)Nc4cc(C(F)(F)F)ccc4F)cc3)c12", "read-out": "cell-free assay", "action": "inhibitor", "tested at": "20 µM", "endpoint": "remaining signal", "result": "8.4%"}
{"SMILES": "CC(C)(C)c1nc2c(s1)c1nc(N)ncc1c1ccc(NS(=O)(=O)c3c(F)cccc3F)c(F)c12", "read-out": "enzyme activity", "action": "inhibitor", "technique": "radiometric", "tested at": "1 µM", "endpoint": "remaining activity", "result": "102%"}
{"SMILES": "C[C@H](c1ccnc(Nc2nc3ccc(-c4cc(N(C)C)ncn4)cc3[nH]2)c1)N1CCN(C(=O)CC(F)(F)F)CC1", "read-out": "cell-free assay", "technique": "competition with immobilised ligand", "tested at": "0.1 µM", "endpoint": "remaining binding", "result": "100%"}
{"SMILES": "COc1cc(Nc2cnc(C#N)c(O[C@H](C)CN(C)C)n2)ncc1-c1cnn(C)c1", "read-out": "enzyme activity", "action": "inhibitor", "technique": "radiometric", "tested at": "10 µM", "endpoint": "remaining activity", "result": "53%"}
{"SMILES": "NS(=O)(=O)c1cc(NC(=O)Cc2ccccc2)ccc1Oc1cccc(Cl)c1", "read-out": "cell-free assay", "technique": "competition with immobilised ligand", "tested at": "1 µM", "endpoint": "remaining binding", "result": "91%"}
{"SMILES": "COc1cc2ncnc(Nc3ccc(Oc4ccccc4)cc3C)c2cc1OC", "read-out": "enzyme activity", "action": "inhibitor", "tested at": "1 µM", "endpoint": "inhibition", "result": "1%"}
{"SMILES": "CCC(=N\\O)/C(C)=C/c1ccc(F)cc1", "read-out": "cell-free assay", "technique": "competition with immobilised ligand", "tested at": "1 µM", "endpoint": "remaining binding", "result": "100%"}
{"SMILES": "COc1cc(Cl)c(C(=O)N[C@@H](CN[C@H]2CC[C@@H](N)CC2)Cc2ccc(C#N)cc2)cc1-c1ccc(CN[C@H](C)c2ccc(C)cc2)o1", "read-out": "enzyme activity", "action": "inhibitor", "tested at": "1 µM", "endpoint": "remaining activity", "result": "100%"}
{"SMILES": "Cc1ccc(Nc2nccc(N(C)c3ccc4c(C)n(C)nc4c3)n2)cc1S(N)(=O)=O", "read-out": "enzyme activity", "action": "inhibitor", "tested at": "10 µM", "endpoint": "inhibition", "result": "36%"}
{"SMILES": "CCCOc1ccc(OC)c(F)c1C(=O)c1ccc(C(=O)N[C@@H]2CNC[C@H]2NC(=O)c2ccc3[nH]ncc3c2)cc1", "read-out": "enzyme activity", "action": "inhibitor", "tested at": "10 µM", "endpoint": "remaining activity", "result": "40%"}
{"SMILES": "FC(F)(F)Oc1cccc(-c2cnc3ccc(-c4ccncc4)nn23)c1", "read-out": "enzyme activity", "action": "inhibitor", "technique": "radiometric", "tested at": "5 µM", "endpoint": "activity vs control", "result": "82%"}
{"SMILES": "O=C(Nc1cnn(-c2csc(C(=O)NC3COC3)c2)c1)Nc1c(F)cccc1Cl", "read-out": "enzyme activity", "action": "inhibitor", "tested at": "5 µM", "endpoint": "remaining activity", "result": "99.4%"}
{"SMILES": "CNC(=O)c1cc(Oc2ccc(NC(=O)Nc3ccc(Cl)c(C(F)(F)F)c3)cc2)ccn1", "read-out": "enzyme activity", "action": "inhibitor", "tested at": "0.3 µM", "endpoint": "inhibition", "result": "17%"}
{"SMILES": "O=C1Nc2ccc(Cl)cc2C1=Cc1cc(Cl)c(O)c(Cl)c1", "read-out": "cell-free assay", "tested at": "0.5 µM", "endpoint": "remaining signal", "result": "81.3%"}
